Data set [1] deals with T1, Cytochrome P450 1A2 (Homo sapiens, UniProt P05177).
T1 sequence (P05177 whole entry): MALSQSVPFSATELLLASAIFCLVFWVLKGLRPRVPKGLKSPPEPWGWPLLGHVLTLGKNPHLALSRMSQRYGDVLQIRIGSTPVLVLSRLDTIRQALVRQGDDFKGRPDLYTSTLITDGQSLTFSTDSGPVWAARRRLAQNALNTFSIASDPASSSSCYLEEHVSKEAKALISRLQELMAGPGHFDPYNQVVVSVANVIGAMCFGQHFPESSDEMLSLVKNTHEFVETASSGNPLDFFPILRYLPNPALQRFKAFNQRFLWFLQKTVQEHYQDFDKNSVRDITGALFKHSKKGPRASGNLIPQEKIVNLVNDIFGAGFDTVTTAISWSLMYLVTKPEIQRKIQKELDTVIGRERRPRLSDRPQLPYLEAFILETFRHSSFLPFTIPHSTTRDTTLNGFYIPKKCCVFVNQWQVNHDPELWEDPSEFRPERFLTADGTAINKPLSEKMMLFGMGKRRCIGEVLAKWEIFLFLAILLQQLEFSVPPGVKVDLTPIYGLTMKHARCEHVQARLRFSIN
The experiment in a line: Inhibition of human recombinant CYP1A2 assessed as metabolism of 3-cyano-7-ethoxycoumarin after 30 mins by fluorescence assay. Type of data set: ADME.

For data set [2], the target named is Cytochrome P450 3A5 (Homo sapiens, UniProt P20815). The experiment in a line: Inhibition of human recombinant CYP3A5 assessed as metabolism of 7-benzyloxy-4-trifluoromethylcoumarin to HFC after 30 mins by fluorescence assay. Type of data set: ADME.
Cytochrome P450 3A5, sequence (P20815 whole entry): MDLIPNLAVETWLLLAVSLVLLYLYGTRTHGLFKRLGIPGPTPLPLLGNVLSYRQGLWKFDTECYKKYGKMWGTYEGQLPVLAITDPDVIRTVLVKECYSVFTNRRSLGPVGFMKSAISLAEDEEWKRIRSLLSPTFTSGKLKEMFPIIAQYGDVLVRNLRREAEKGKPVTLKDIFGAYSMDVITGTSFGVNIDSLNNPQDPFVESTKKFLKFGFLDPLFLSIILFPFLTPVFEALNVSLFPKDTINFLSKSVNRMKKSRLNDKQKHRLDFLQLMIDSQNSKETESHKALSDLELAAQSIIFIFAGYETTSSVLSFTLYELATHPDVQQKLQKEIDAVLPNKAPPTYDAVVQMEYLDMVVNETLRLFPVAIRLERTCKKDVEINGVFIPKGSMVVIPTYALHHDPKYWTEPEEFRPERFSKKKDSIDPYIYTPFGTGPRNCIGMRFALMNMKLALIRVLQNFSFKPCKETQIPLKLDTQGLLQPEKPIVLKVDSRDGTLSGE
For data set [3], the target named is Cytochrome P450 3A4 (Homo sapiens, UniProt P08684). Kind of data set: Inhibition of human recombinant CYP3A4 assessed as metabolism of 7-benzyloxy-4-trifluoromethylcoumarin to HFC after 30 mins by fluorescence assay. In kind it is ADME.
Cytochrome P450 3A4, sequence (P08684 whole entry): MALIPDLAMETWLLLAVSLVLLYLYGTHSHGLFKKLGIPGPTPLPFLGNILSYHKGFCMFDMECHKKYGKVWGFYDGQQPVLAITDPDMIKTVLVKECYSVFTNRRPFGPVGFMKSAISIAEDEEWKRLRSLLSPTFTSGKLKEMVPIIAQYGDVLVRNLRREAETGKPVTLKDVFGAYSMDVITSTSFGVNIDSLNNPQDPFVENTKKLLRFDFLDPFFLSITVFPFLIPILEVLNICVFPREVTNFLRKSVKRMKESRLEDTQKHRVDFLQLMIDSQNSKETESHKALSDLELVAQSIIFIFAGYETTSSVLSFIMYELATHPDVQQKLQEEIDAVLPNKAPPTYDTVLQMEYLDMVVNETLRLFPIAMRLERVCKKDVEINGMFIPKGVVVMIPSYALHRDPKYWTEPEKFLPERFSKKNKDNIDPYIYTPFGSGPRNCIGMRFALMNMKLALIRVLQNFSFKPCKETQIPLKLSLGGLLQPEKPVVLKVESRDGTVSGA
For data set [4], the target named is Cytochrome P450 2D6 (Homo sapiens, UniProt P10635). The experiment in a line: Inhibition of human recombinant CYP2D6 after 30 mins by fluorescence assay. In kind it is ADME.
Cytochrome P450 2D6, sequence (P10635 whole entry): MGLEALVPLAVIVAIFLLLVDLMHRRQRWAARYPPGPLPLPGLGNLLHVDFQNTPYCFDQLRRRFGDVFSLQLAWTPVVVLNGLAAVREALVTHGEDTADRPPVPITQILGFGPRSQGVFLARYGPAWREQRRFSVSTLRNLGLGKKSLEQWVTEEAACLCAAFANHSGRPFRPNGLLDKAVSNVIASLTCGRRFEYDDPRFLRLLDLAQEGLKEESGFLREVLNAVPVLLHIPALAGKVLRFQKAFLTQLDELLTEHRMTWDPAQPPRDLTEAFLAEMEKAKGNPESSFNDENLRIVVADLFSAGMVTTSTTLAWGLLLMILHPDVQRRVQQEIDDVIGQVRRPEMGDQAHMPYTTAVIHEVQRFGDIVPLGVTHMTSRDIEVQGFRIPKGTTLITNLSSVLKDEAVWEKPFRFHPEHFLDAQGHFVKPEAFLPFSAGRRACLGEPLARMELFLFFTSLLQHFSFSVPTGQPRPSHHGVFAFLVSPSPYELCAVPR
In data set [5] the target is T2, Cytochrome P450 2A6 (Homo sapiens, UniProt P11509).
T2 sequence (P11509 whole entry): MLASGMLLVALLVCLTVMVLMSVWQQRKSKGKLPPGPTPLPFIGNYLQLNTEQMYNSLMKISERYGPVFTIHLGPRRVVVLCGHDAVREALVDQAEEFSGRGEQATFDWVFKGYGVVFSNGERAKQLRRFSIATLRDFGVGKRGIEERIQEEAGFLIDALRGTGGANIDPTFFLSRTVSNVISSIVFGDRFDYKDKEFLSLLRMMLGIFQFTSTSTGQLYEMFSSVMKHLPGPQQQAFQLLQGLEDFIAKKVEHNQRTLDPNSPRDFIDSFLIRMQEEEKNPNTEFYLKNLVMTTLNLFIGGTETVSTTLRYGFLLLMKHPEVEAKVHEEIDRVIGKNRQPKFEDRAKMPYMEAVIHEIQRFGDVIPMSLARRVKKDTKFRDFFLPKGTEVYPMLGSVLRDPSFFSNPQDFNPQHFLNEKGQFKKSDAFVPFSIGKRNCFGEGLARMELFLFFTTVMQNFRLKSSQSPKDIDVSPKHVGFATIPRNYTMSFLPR
Kind of data set: Inhibition of human recombinant CYP2A6 assessed as metabolism of coumarin to 7-hydroxycoumarin after 30 mins by fluorescence assay. Type of data set: ADME.

In data set [6] the target is T3, Estrogen receptor (Homo sapiens) (UniProt P03372).
T3 sequence (whole entry): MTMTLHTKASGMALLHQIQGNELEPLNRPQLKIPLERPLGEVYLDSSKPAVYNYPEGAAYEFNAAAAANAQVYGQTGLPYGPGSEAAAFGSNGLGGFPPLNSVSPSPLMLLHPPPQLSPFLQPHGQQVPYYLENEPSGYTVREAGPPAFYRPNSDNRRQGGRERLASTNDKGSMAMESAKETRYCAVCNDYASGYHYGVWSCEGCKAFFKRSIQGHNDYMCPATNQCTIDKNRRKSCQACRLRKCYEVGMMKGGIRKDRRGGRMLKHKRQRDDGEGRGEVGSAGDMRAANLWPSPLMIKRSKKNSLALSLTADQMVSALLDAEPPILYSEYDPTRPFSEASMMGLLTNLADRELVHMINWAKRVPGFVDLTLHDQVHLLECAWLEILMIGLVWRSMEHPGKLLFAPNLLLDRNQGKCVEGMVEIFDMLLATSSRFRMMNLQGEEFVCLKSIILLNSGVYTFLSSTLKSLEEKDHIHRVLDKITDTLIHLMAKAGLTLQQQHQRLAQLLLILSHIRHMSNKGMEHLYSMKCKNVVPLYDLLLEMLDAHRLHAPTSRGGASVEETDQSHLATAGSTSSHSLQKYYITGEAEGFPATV
The experiment in a line: Antiestrogenic effect at estrogen receptor in human MCF7 cells assessed as inhibition of E2-induced progesterone receptor mRNA expression at 1000 nM after 24 hrs by real time quantitative PCR. Type of data set: cell-based. The arrangement: scale not given: the % may be the effect or the level left. An outline of the steps: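 MCF-7 cells (10⁵/well) grown in MEM + 10% FBS at 37 °C, 5% CO₂, then preconditioned 72 h in charcoal-stripped FBS. Treated 24 h with 1 μM compound or vehicle (0.1% methanol) plus 10 nM E2 in MEM/10% charcoal-stripped FBS. PGR mRNA extracted after genomic DNA removal and quantified by qPCR (40 cycles, Ct). Reported as % of E2-alone expression (100%); 1 μM endoxifen as positive control.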

The target in data set [7] is Estrogen receptor beta (Homo sapiens, UniProt Q92731). Kind of data set: Displacement of fluorescein-labeled ES2 from human recombinant ERbeta receptor after 2 hrs by fluorescence polarization assay. An outline of the steps:
(§1)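 Fluorescence polarization competition. Compound in methanol or DMSO mixed with ES2 screening buffer (100 mM potassium phosphate, 100 μg/mL BGG, 0.02% NaN₃). Preformed complex added to final 9 nM ES2 with 30 nM ER-α or 20 nM ER-β. Polarization expressed as % of vehicle control; EC50 from one-site competition fit.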
On the technique in general: Polarisation of emitted light reports the rotation of a fluorescent probe.

The target of data set [8] is T4, Aromatase (Homo sapiens, UniProt P11511).
T4 sequence (P11511 whole entry): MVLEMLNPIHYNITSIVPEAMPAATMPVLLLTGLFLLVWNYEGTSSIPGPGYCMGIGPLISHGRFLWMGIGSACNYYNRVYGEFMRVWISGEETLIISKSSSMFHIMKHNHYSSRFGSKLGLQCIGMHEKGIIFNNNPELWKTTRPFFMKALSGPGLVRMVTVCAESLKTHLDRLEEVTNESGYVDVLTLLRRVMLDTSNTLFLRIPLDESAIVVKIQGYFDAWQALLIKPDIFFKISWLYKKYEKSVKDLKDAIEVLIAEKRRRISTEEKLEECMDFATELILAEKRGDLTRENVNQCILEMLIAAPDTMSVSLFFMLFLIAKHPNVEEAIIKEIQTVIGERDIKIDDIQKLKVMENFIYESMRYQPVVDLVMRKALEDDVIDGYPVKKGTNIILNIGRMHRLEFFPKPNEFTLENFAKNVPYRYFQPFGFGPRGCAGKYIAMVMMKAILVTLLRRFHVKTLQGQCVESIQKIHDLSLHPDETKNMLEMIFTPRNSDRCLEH
Kind of data set: Inhibition of human recombinant aromatase using 7-methoxy-trifluoromethylcoumarin as substrate assessed as formation of fluorescent metabolite after 30 mins by fluorescence assay. In outline:
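Recombinant human CYP19 with MFC substrate, converted to fluorescent HFC, in 0.1 M potassium phosphate pH 7.4. NADPH-regenerating mix (NADP⁺, MgCl₂, glucose-6-phosphate, G6PDH); compound prewarmed 10 min at 37 °C, then 30 min reaction stopped with Tris base in acetonitrile. Activity as % of vehicle control; IC50 from one-site competition fit; Ki from Lineweaver–Burk data by nonlinear regression.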

Data set [9] addresses T5, Estrogen receptor (Homo sapiens, UniProt P03372).
T5 sequence (P03372 whole entry): T3 sequence (whole entry)
The experiment in a line: Displacement of fluorescein-labeled ES2 from human recombinant ERalpha receptor after 2 hrs by fluorescence polarization assay. An outline of the steps:
as §1

Estrogen receptor beta, sequence (Q92731 whole entry): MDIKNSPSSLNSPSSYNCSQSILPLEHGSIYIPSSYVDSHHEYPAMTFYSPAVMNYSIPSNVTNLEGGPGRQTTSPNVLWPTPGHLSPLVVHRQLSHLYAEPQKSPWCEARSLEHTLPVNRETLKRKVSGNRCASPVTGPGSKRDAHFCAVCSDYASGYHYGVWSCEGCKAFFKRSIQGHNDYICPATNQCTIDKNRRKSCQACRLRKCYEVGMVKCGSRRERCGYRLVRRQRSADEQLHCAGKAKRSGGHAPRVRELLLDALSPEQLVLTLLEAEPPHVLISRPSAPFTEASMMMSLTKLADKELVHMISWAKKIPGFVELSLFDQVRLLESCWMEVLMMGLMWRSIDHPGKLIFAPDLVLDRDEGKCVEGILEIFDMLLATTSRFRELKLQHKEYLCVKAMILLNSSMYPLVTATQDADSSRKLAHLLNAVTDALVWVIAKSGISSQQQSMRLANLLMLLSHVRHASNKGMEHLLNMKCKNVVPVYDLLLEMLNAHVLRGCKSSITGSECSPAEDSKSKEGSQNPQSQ

For orientation: IC50 means the point on the concentration scale where inhibition reaches its midpoint. As usually defined, the Ki is a dissociation constant, usually derived from enzyme kinetics or from competition with a known ligand. `CC/C(=C(/c1ccc(O)cc1)c1ccc(OCCN)cc1)c1ccccc1` (mixture of isomers): the half-maximal inhibitory concentration (IC50) turned out to be 207 nM in [1], 723 nM in [2], 285 nM in [3] and 6370 nM in data set [5]. Besides, the Ki in data set [2] was 829 nM; in data set [3] it was 375 nM; in [4], “Not Active”; in [5], 2180 nM. In addition, in data set [4] (human, recombinant enzyme, 0.5 h), the “inhibition (INH)” value was “Not Active”. Further, in [6], the Activity amounted to 32%.
Broadly, the EC50 is the concentration needed to bring the measured effect to its halfway point. On to `CC/C(=C(/c1ccc(O)cc1)c1ccc(OCCN)cc1)c1ccc(O)cc1` (mixture of isomers), for which the EC50 in data set [7] stood at 9.5 nM; in data set [9], 15 nM. Further, the IC50 in [1] amounted to 207 nM; in data set [2], 556 nM; in data set [3] it was 1880 nM; in data set [4], 3600 nM; in data set [8], 45 nM. Further, the inhibition constant Ki is 56 nM in data set [1]; 855 nM in data set [2]; 1640 nM in data set [3]; 423 nM in [4] (read-out: Ki); 710 nM in data set [5]. In data set [6], the Activity was 14%.

(Values after ChEMBL document CHEMBL3421623 (J Med Chem, 2015).)
